Values belong to the molecule of their own block, whether it stands above or below them.
Assays:
Type in all cases: biochemical
hGST M1-1 = target: T1, hGST M1-1 (Homo sapiens, UniProt P09488); assay: 1,536-well luminescence GST inhibition assay, hGST M1-1; conditions: for IC50: 5 nM hGST M1-1, 10 μM PBI 3773, 40 min
T1 sequence (P09488 2-218 limits assumed): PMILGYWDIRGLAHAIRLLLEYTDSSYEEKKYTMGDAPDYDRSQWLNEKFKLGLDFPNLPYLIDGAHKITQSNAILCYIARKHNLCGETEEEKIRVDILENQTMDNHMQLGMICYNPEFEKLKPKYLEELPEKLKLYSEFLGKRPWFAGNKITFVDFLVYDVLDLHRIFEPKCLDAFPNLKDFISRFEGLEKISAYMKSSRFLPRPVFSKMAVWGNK
Procedure, shortened: (§1)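 GST at 5 nM (hGST P1-1 125 nM) with GSH in 50 mM HEPES pH 7.5, 0.01% Tween-20. Pin-added test compound (1:2 16-point or 1:3 8-point series), 10 or 15 min RT. Substrate: PBI 1155 20 μM (S. japonicum), PBI 3773 10 μM (A1-1, M1-1, A4-4), PBI 1158 100 μM (P1-1). Reaction 40 min (P1-1 60 min) RT, then luciferase detection reagent and luminescence read. Percent inhibition from median catalyzed and no-enzyme controls; duplicate wells; curve-fitted IC50.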

[1] = test system: GSTs (hGST A1-1, mGST A4-4, hGST M1-1, hGST P1-1, S. japonicum GST); assay: 1,536-well luminescence GST inhibition assay, all GSTs tested
Procedure, shortened: as §1

S. japonicum GST = S. japonicum GST (Schistosoma japonicum, UniProt P08515); assay: 1,536-well luminescence GST inhibition assay, S. japonicum GST
S. japonicum GST, sequence (P08515 whole entry): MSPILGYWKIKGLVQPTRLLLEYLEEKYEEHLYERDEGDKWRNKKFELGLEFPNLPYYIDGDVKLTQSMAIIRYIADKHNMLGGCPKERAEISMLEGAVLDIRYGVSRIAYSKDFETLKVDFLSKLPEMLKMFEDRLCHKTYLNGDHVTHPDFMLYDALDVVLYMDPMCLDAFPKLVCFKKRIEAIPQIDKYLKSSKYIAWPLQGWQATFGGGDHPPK
Procedure, shortened: as §1

hGST P1-1 = hGST P1-1 (Homo sapiens, UniProt P09211); assay: 1,536-well luminescence GST inhibition assay, hGST P1-1
hGST P1-1, sequence (P09211 2-210 limits assumed): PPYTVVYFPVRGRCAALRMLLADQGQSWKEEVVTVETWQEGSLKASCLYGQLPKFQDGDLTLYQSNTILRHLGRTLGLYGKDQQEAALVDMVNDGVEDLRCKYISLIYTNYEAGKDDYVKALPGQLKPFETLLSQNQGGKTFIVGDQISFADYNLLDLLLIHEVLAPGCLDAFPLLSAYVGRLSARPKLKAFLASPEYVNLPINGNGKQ
Procedure, shortened: as §1

IC50 (hGST M1-1): 191 nM
fold difference in IC50 (NBD-GS vs Bis-(NB-GS)) (hGST M1-1; hGST M1-1): ~ 130 fold
SMILES: NC(CCC(=O)NC(CSc1ccc(C(=O)OCCOCCOCCOCCOC(=O)c2ccc(SCC(NC(=O)CCC(N)C(=O)O)C(=O)NCC(=O)O)c([N+](=O)[O-])c2)cc1[N+](=O)[O-])C(=O)NCC(=O)O)C(=O)O (stereo not shown) [Bis-(NB-GS)]

SMILES: O=[N+]([O-])c1ccc(Cl)c([N+](=O)[O-])c1 [CDNB, 1-chloro-2,4-dinitrobenzene]
inhibition (in words) ([1]; top concentrations tested near 100 μM): partial inhibition only at the top concentrations tested

SMILES: O=[N+]([O-])c1ccc(SCCCCCCCCO)c2nonc12 [NBD-8-OH]
inhibitory activity (in words) ([1]; against the GSTs tested): single-digit micromolar or better

IC50 (hGST M1-1): 24400 nM
SMILES: NC(CCC(=O)NC(CSc1ccc([N+](=O)[O-])c2nonc12)C(=O)NCC(=O)O)C(=O)O (stereo not shown) [NBD-GS]

SMILES: Nc1c(S(=O)(=O)O)cc(Nc2ccc(Nc3nc(Cl)nc(Nc4cccc(S(=O)(=O)O)c4)n3)c(S(=O)(=O)O)c2)c2c1C(=O)c1ccccc1C2=O [Reactive Blue 2]
IC50 (S. japonicum GST): 63 nM
onset of luminescence quenching relative to IC50 (S. japonicum GST; S. japonicum GST): several hundred times greater
onset of luminescence decrease relative to IC50 (hGST M1-1; hGST M1-1): 8 fold
onset of luminescence quenching relative to IC50 (hGST P1-1; hGST P1-1): approximately 60 fold

SMILES: O=C1OC(c2ccc(O)c(S(=O)(=O)O)c2)(c2ccc(O)c(S(=O)(=O)O)c2)c2c(Br)c(Br)c(Br)c(Br)c21 [bromosulfalein]
inhibition (in words) (hGST P1-1; 125 nM hGST P1-1, 100 μM PBI 1158, 60 min): lack of inhibition

Source: article PMC2864799 (Assay and drug development technologies, 2010)
